According to ChEMBL document CHEMBL1156793, “Identification, synthesis, and pharmacological evaluation of tetrahydroindazole based ligands as novel antituberculosis agents” (J Med Chem, 2010):
Values after ≈ are worked out from the molar mass of the structure shown.

Legend:
[1] = system: Mycobacterium tuberculosis; test: Antimycobacterial activity against Mycobacterium tuberculosis H37Rv after 16 to 24 hrs by microplate alamar blue assay; format: functional
Method in brief: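 M. tuberculosis H37Rv (ATCC 27294), 1 × 10^5 cfu/mL inoculum, in 7H12 medium with two-fold compound dilutions at 128 to 0.5 μM final (12.8 mM DMSO stocks). Incubated aerobically at 37 °C for 7 days, then Tween 80 plus Alamar blue added for 16-24 h. Fluorescence read at ex 530/em 590 nm. MIC = lowest concentration giving ≥90% reduction versus bacteria-only controls; average of two measurements.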

Vero = test: Cytotoxicity against african green monkey Vero cells after 72 hrs; format: cell-based; conditions: Chlorocebus sabaeus
Method in brief: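 Vero cells (CCL-81), 5 × 10^5 log-phase cells per well, exposed to geometric 3-fold dilutions in MEM with 10% FBS, 25 mM HEPES, 0.2% NaHCO3, 2 mM glutamine. DMSO ≤1% v/v final. Tested in duplicate at 37 °C, 5% CO2. Viability read after 72 h by CellTiter 96 aqueous (MTS) absorbance at 490 nm. IC50 from curve fitting.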

[2] = Selectivity index, ratio of IC50 for african green monkey Vero cells to MIC for Mycobacterium tuberculosis H37Rv ATCC 27294; format: functional
Method in brief: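 The ratio takes the Vero (CCL-81) IC50 as numerator. Cells were exposed to geometric 3-fold dilutions (12.8 mM DMSO stocks, final DMSO ≤1% v/v) in MEM with 10% FBS, 25 mM HEPES and 2 mM glutamine, in duplicate. Culture was 72 h at 37 °C, 5% CO2. Viability was read by CellTiter 96 aqueous absorbance at 490 nm, and IC50 came from curve fitting. The denominator is the H37Rv MABA MIC.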

[3] = Metabolic stability in mouse liver microsomes assessed as half life; format: ADME, Microsome
Method in brief: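 Mixture prewarmed 5 min, then started with 1.0 mM NADPH. Quenched with acetonitrile plus internal standard at 0, 5, 10, 15, 20 and 30 min. Parent measured by LC-MS-MS. No-NADPH controls.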

[4] = Metabolic stability in mouse liver microsomes assessed as intrinsic clearance; format: ADME, Microsome
Method in brief: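 Intrinsic clearance scaled up from the in vitro half-life in mouse liver microsomes. Microsomes at 0.5 mg/mL, compound at 1 μM, 1.0 mM NADPH, pH 7.4 phosphate buffer, 37 °C, in triplicate. Parent depletion followed over 30 min by LC-MS-MS.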

[5] = Metabolic stability in mouse liver microsomes assessed as hepatic clearance; format: ADME, Microsome
Method in brief: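 Hepatic plasma clearance predicted from microsomal intrinsic clearance with the nonrestricted well-stirred liver model. Assumes protein binding is similar in blood and microsomes. Microsomal depletion run at 1 μM compound, 0.5 mg/mL mouse microsomes, 1.0 mM NADPH, 37 °C, in triplicate, measured by LC-MS-MS.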

[6] = Cmax in BALB/c mouse at 50 mg/kg, po; format: ADME, organism-based; set-up: dose 50 mg/kg, route oral; conditions: in vivo
Method in brief: (§1)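 Female BALB/c mice (20-22 g), groups of 12, single oral 50 mg/kg dose formulated in 5% NMP/95% PEG400. Retro-orbital blood sampled at 0, 0.5, 1, 2, 4, 8 and 24 h postdose. Plasma obtained by centrifugation, precipitated with three volumes acetonitrile containing internal standard. Parent quantified by LC-MS-MS. AUC over 0–24 h.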

[7] = Tmax in BALB/c mouse at 50 mg/kg, po; format: ADME, organism-based; set-up: dose 50 mg/kg, route oral; conditions: in vivo; method in brief: as §1
[8] = AUC in BALB/c mouse at 50 mg/kg, po; format: ADME, organism-based; set-up: dose 50 mg/kg, route oral; conditions: plasma; method in brief: as §1

| Compound | MIC [1] | also measured |
| --- | --- | --- |
| Cc1nonc1C(=O)NC1CCCc2c1cnn2-c1ccc(C(C)(C)C)cc1 (stereo not given) | 1.7 µM (≈ 0.645 µg/mL) | IC50 (Vero): > 128 µM; Ratio IC50 [2]: >75.3; half-life [3]: 27 min; CLint scaled [4]: 200 mL/min/kg; CLhep predicted [5]: 34 mL/min/kg; Cmax [6]: 1.5 µM; Tmax [7]: 30 min; AUC [8]: 3.6 µM·h |
| Cc1nonc1C(=O)Nc1cccc2c1cnn2-c1ccc(C(C)(C)C)cc1 | > 128 µM | – |
| Cc1nonc1C(=O)NC1CCCc2c1cnn2-c1ccc(NC(=O)C(C)(C)C)cc1 (stereo not given) | 110 µM (≈ 46.5 µg/mL) | – |
| Cc1nonc1C(=O)NC1CCCc2c1cnn2-c1ccc(NC(=O)C(F)(F)F)cc1 (stereo not given) | 128 µM (≈ 55.4 µg/mL) | – |
| COC(=O)c1ccc(C(=O)NC2CCCc3c2cnn3-c2ccc(C(C)(C)C)cc2)nc1 (stereo not given) | 7.3 µM (≈ 3.16 µg/mL) | – |
| CC(C)(C)c1ccc(-n2ncc3c2CCCC3NC(=O)c2ccno2)cc1 (stereo not given) | 124 µM (≈ 45.2 µg/mL) | – |
| Cc1nonc1C(=O)NC1CCCc2c1cnn2-c1ccc(OC(F)(F)F)cc1 (stereo not given) | 1.9 µM (≈ 0.774 µg/mL) | IC50 (Vero): > 128 µM; Ratio IC50 [2]: >67.4; half-life [3]: 102 min; CLint scaled [4]: 54 mL/min/kg; CLhep predicted [5]: 23 mL/min/kg; Cmax [6]: 9.5 µM; Tmax [7]: 30 min; AUC [8]: 53.5 µM·h |
| Cc1nc2cc(C(=O)NC3CCCc4c3cnn4-c3ccc(OC(F)(F)F)cc3)ccc2s1 (stereo not given) | > 128 µM | – |
| Cc1nonc1C(=O)Nc1ccc(-n2ncc3c2CCCC3NC(=O)c2nonc2C)cc1 (stereo not given) | 44.9 µM (≈ 20.1 µg/mL) | – |
| Cc1cc(C)cc(-n2ncc3c2CCCC3NC(=O)c2ccc3nonc3c2)c1 (stereo not given) | > 128 µM | – |
| CC(C)(C)c1ccc(-n2ncc3c2CCCC3NC(=O)c2cnccn2)cc1 (stereo not given) | 57.7 µM (≈ 21.7 µg/mL) | – |
| Cc1nonc1C(=O)NC1CCCc2c1cnn2-c1ccc(F)cc1 (stereo not given) | 30.7 µM (≈ 10.5 µg/mL) | – |
| Cc1nonc1C(=O)NC1CCCc2c1nnn2-c1ccc(C(C)(C)C)cc1 (stereo not given) | 7.7 µM (≈ 2.93 µg/mL) | – |
| Cc1nonc1CNC1CCCc2c1cnn2-c1ccc(C(C)(C)C)cc1 (stereo not given) | 38.6 µM (≈ 14.1 µg/mL) | – |
| COc1ccc(-n2ncc3c2CCCC3NC(=O)c2nonc2C)cc1 (stereo not given) | > 128 µM | – |
| Cc1nonc1C(=O)NC1CCCc2c1cnn2-c1ccc(C(F)(F)F)cc1 (stereo not given) | 1.9 µM (≈ 0.744 µg/mL) | IC50 (Vero): > 128 µM; Ratio IC50 [2]: >67.4 |
| Cc1cc(C)cc(-n2ncc3c(NC(=O)c4nonc4C)cccc32)c1 | 117 µM (≈ 40.6 µg/mL) | – |
| CC(C)(C)c1ccc(-n2ncc3c2CCCC3NC(=O)c2ncccc2O)cc1 (stereo not given) | 26.9 µM (≈ 10.5 µg/mL) | – |

| Compound | MIC [1] | also measured |
| --- | --- | --- |
| Cc1cc(C)cc(-n2ncc3c(NC(=O)c4ccc5c(c4)no[n+]5[O-])cccc32)c1 | 0.7 µM (≈ 0.28 µg/mL) | IC50 (Vero): 16.1 µM; Ratio IC50 [2]: 23 |
| Cc1cc(C)cc(-n2ncc3c2CCCC3NC(=O)c2nonc2C)c1 (stereo not given) | > 128 µM | – |
| Cc1nocc1C(=O)NC1CCCc2c1cnn2-c1ccc(OC(F)(F)F)cc1 (stereo not given) | 48.9 µM (≈ 19.9 µg/mL) | – |
| CC(C)(C)c1ccc(-n2ncc3c2CCCC3NC(=O)c2ccc3c(c2)no[n+]3[O-])cc1 (stereo not given) | 1 µM (≈ 0.431 µg/mL) | IC50 (Vero): 29 µM; Ratio IC50 [2]: 29 |
| Cc1nonc1C(=O)NC1CCCc2c1cnn2-c1ccc([N+](=O)[O-])cc1 (stereo not given) | > 128 µM | – |
| Cc1nonc1C(=O)NC1CCCc2c1cnn2-c1ccc(Br)cc1 (stereo not given) | 64.6 µM (≈ 26 µg/mL) | – |
| Cc1nonc1C(=O)NC1CCCc2c1cnn2-c1ccc(N)cc1 (stereo not given) | > 128 µM | – |
| CSCCC(=O)NC1CCCc2c1cnn2-c1ccc(OC(F)(F)F)cc1 (stereo not given) | 88.3 µM (≈ 35.3 µg/mL) | – |
| CC(C)(C)c1ccc(-n2ncc3c(NC(=O)c4ccc5c(c4)no[n+]5[O-])cccc32)cc1 | 0.4 µM (≈ 0.171 µg/mL) | IC50 (Vero): 1.8 µM; Ratio IC50 [2]: 4.5 |
| Cc1nonc1C(=O)NC1CCCc2c1cnn2-c1ccc(C(F)(F)F)cn1 (stereo not given) | > 128 µM | – |
| Cc1nonc1C(=O)NC1CCCc2c1cnn2-c1ccccc1C(F)(F)F (stereo not given) | > 128 µM | – |
| Cc1cc(C)cc(-n2ncc3c2CCCC3NC(=O)c2ccc3c(c2)no[n+]3[O-])c1 (stereo not given) | 1.9 µM (≈ 0.767 µg/mL) | – |
| Cc1nonc1C(=O)NC1CCCc2c1cnn2-c1cccc(C(F)(F)F)c1 (stereo not given) | 15.4 µM (≈ 6.03 µg/mL) | – |
| CSCC[C@H](N)C(=O)NC1CCCc2c1cnn2-c1ccc(C(C)(C)C)cc1 (stereo not given in full) | 4.8 µM (≈ 1.92 µg/mL) | – |
| CC(C)(C)c1ccc(-n2ncc3c2CCCC3NC(=O)c2ccc3nonc3c2)cc1 (stereo not given) | > 128 µM | – |
| Cc1nonc1C(=O)NC1CCCc2c1cnn2-c1ccc(NC(C)C)cc1 (stereo not given) | > 128 µM | – |
| CO[C@H]1/C=C/O[C@@]2(C)Oc3c(C)c(O)c4c(O)c(c(/C=N/N5CCN(C)CC5)c(O)c4c3C2=O)NC(=O)/C(C)=C\C=C\[C@H](C)[C@H](O)[C@@H](C)[C@@H](O)[C@@H](C)[C@H](OC(C)=O)[C@@H]1C [RIFAMPIN] | 0.06 µM (≈ 0.0494 µg/mL) | Ratio IC50 [2]: 2033 |
